Assay results reported in ChEMBL document CHEMBL1155830, “Asymmetric synthesis of 2,3-dihydro-2-arylquinazolin-4-ones: methodology and application to a potent fluorescent tubulin inhibitor with anticancer activity” (J Med Chem, 2008).

Legend:
[1] = Displacement of [3H]colchicine from tubulin at 5 uM
HCT-116 = experiment: Antiproliferative activity against human HCT116 cells after 72 hrs; format: functional; conditions: HCT-116, 72 h
Summary of the method: (§1)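 HCT-116 cells were kept in McCoy's 5a with 1.5 mM L-glutamine and 5% FBS, and MDA-MB-435 cells in D-MEM with 1.5 mM L-glutamine and 5% FBS, both at 37 °C in humidified 5% CO2. Cells were seeded at 3200 per well, allowed to attach, and given vehicle or drug at 10 nM–3 µM (n = 8) for 72 h. Live cells were read by CellTiter 96 AQueous at 490 nm, and the 50% inhibitory value was taken from the dose–response curve.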

[2] = Displacement of [3H]colchicine from tubulin at 50 uM
MDA-MB-435 = experiment: Antiproliferative activity against human MDA-MB-435 cells after 72 hrs; format: functional; conditions: MDA-MB-435, 72 h; summary of the method: as §1
[3] = Inhibition of tubulin polymerization

Compound	inhibition [1] [%]	GI50 (HCT-116) [nM]	inhibition [2] [%]	GI50 (MDA-MB-435) [nM]	IC50 [3] [nM]
Cc1ccccc1-c1ccc([C@@H]2NC(=O)c3cc([N+](=O)[O-])ccc3N2)cc1	28	100	66	0.1	1100
CC(=O)O[C@H]1C(=O)[C@@]2(C)[C@H]([C@H](OC(=O)c3ccccc3)[C@]3(O)C[C@H](OC(=O)[C@H](O)[C@@H](NC(=O)c4ccccc4)c4ccccc4)C(C)=C1C3(C)C)[C@]1(OC(C)=O)CO[C@@H]1C[C@@H]2O [PACLITAXEL]	–	–	–	4	–
COc1ccc(/C=C\c2cc(OC)c(OC)c(OC)c2)cc1O	99	–	–	–	–
Cc1ccccc1-c1ccc(C2NC(=O)c3cc([N+](=O)[O-])ccc3N2)cc1 (racemic)	17	300	51	100	1700
Cc1ccccc1-c1ccc([C@H]2NC(=O)c3cc([N+](=O)[O-])ccc3N2)cc1	2.1	930	5.5	1100	16000
